Measurements published in ChEMBL document CHEMBL2086252, “Syntheses and evaluation of anticonvulsant activity of novel branched alkyl carbamates” (J Med Chem, 2012).
Calls of active or inactive are those of the source. The calls are words filed in the database; no cut-off is given here.

Experiments:
Mus musculus [1] = experiment: Anticonvulsant activity in albino CF1 mouse assessed as protection against subcutaneous metrazol-induced seizures at 30 mg/kg, ip after 0.5 hrs; format: functional, organism-based; set-up: dose 30 mg/kg
Summary of the method: (§1)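 Mice dosed ip at 30, 100 or 300 mg/kg, then tested 0.5 h and 4 h after administration in the MES or scMet test. Protection was recorded as animals protected over animals tested. Neurotoxicity was recorded as motor impairment or sedation, as animals affected over animals tested.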

Mus musculus [2] = experiment: Anticonvulsant activity in albino CF1 mouse assessed as protection against subcutaneous metrazol-induced seizures at 100 mg/kg, ip after 0.5 hrs; format: functional, organism-based; set-up: dose 100 mg/kg; summary of the method: as §1
Mus musculus [3] = experiment: Anticonvulsant activity in albino CF1 mouse assessed as protection against subcutaneous metrazol-induced seizures at 300 mg/kg, ip after 0.5 hrs; format: functional, organism-based; set-up: dose 300 mg/kg; summary of the method: as §1
Mus musculus [4] = experiment: Anticonvulsant activity in albino CF1 mouse assessed as protection against subcutaneous metrazol-induced seizures at 30 mg/kg, ip after 4 hrs; format: functional, organism-based; set-up: dose 30 mg/kg; summary of the method: as §1
Mus musculus [5] = experiment: Anticonvulsant activity in albino CF1 mouse assessed as protection against subcutaneous metrazol-induced seizures at 100 mg/kg, ip after 4 hrs; format: functional, organism-based; set-up: dose 100 mg/kg; summary of the method: as §1
Mus musculus [6] = experiment: Anticonvulsant activity in albino CF1 mouse assessed as protection against subcutaneous metrazol-induced seizures at 300 mg/kg, ip after 4 hrs; format: functional, organism-based; set-up: dose 300 mg/kg; summary of the method: as §1
Mus musculus [7] = experiment: Anticonvulsant activity in albino CF1 mouse assessed as protection against maximal electroshock-induced seizures at 30 mg/kg, ip after 0.5 hrs; format: functional, organism-based; set-up: dose 30 mg/kg; summary of the method: as §1
Mus musculus [8] = experiment: Anticonvulsant activity in albino CF1 mouse assessed as protection against maximal electroshock-induced seizures at 300 mg/kg, ip after 0.5 hrs; format: functional, organism-based; set-up: dose 300 mg/kg; summary of the method: as §1
Mus musculus [9] = experiment: Anticonvulsant activity in albino CF1 mouse assessed as protection against maximal electroshock-induced seizures at 30 mg/kg, ip after 4 hrs; format: functional, organism-based; set-up: dose 30 mg/kg; summary of the method: as §1
Mus musculus [10] = experiment: Anticonvulsant activity in albino CF1 mouse assessed as protection against maximal electroshock-induced seizures at 100 mg/kg, ip after 4 hrs; format: functional, organism-based; set-up: dose 100 mg/kg; summary of the method: as §1
Mus musculus [11] = experiment: Anticonvulsant activity in albino CF1 mouse assessed as protection against maximal electroshock-induced seizures at 300 mg/kg, ip after 4 hrs; format: functional, organism-based; set-up: dose 300 mg/kg; summary of the method: as §1
Mus musculus [12] = experiment: Neurotoxicity in albino CF1 mouse assessed as minimal motor impairment at 30 mg/kg, ip after 0.5 hrs by rotarod test; format: toxicity, organism-based; set-up: dose 30 mg/kg, route intraperitoneal; conditions: in vivo; summary of the method: as §1
Mus musculus [13] = experiment: Neurotoxicity in albino CF1 mouse assessed as minimal motor impairment at 100 mg/kg, ip after 0.5 hrs by rotarod test; format: toxicity, organism-based; set-up: dose 100 mg/kg, route intraperitoneal; conditions: in vivo; summary of the method: as §1
Mus musculus [14] = experiment: Neurotoxicity in albino CF1 mouse assessed as minimal motor impairment at 300 mg/kg, ip after 0.5 hrs by rotarod test; format: toxicity, organism-based; set-up: dose 300 mg/kg, route intraperitoneal; conditions: in vivo; summary of the method: as §1
Mus musculus [15] = experiment: Neurotoxicity in albino CF1 mouse assessed as minimal motor impairment at 30 mg/kg, ip after 4 hrs by rotarod test; format: toxicity, organism-based; set-up: dose 30 mg/kg, route intraperitoneal; conditions: in vivo; summary of the method: as §1
Mus musculus [16] = experiment: Neurotoxicity in albino CF1 mouse assessed as minimal motor impairment at 100 mg/kg, ip after 4 hrs by rotarod test; format: toxicity, organism-based; set-up: dose 100 mg/kg, route intraperitoneal; conditions: in vivo; summary of the method: as §1
Mus musculus [17] = experiment: Neurotoxicity in albino CF1 mouse assessed as minimal motor impairment at 300 mg/kg, ip after 4 hrs by rotarod test; format: toxicity, organism-based; set-up: dose 300 mg/kg, route intraperitoneal; conditions: in vivo; summary of the method: as §1
Rattus norvegicus [18] = experiment: Anticonvulsant activity in Sprague-Dawley albino rat assessed as protection against pilocarpine-induced status epilepticus at 200 mg/kg, ip; format: functional, organism-based; set-up: dose 200 mg/kg
Summary of the method: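 Pilocarpine status epilepticus model in rats. Number and severity of convulsive seizures were observed behaviourally.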

Rattus norvegicus [19] = experiment: Neurotoxicity in pilocarpine-induced status epilepticus Sprague-Dawley albino rat model assessed as minimal motor impairment at 100 mg/kg, ip after 0.25 hr by rotarod test; format: toxicity, organism-based; set-up: dose 100 mg/kg, route intraperitoneal; conditions: in vivo
Rattus norvegicus [20] = experiment: Neurotoxicity in pilocarpine-induced status epilepticus Sprague-Dawley albino rat model assessed as minimal motor impairment at 300 mg/kg, ip after 0.25 hr by rotarod test; format: toxicity, organism-based; set-up: dose 300 mg/kg, route intraperitoneal; conditions: in vivo
Summary of the method: (§2)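 Rat pilocarpine status epilepticus model: test carbamate given at 0 or 30 min after the first observed Racine stage 3 motor seizure, which marks SE onset. Neurotoxicity was scored within the same model.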

Rattus norvegicus [21] = experiment: Neurotoxicity in pilocarpine-induced status epilepticus Sprague-Dawley albino rat model assessed as minimal motor impairment at 100 mg/kg, ip after 0.5 hrs by rotarod test; format: toxicity, organism-based; set-up: dose 100 mg/kg, route intraperitoneal; conditions: in vivo
Rattus norvegicus [22] = experiment: Neurotoxicity in pilocarpine-induced status epilepticus Sprague-Dawley albino rat model assessed as minimal motor impairment at 300 mg/kg, ip after 0.5 hrs by rotarod test; format: toxicity, organism-based; set-up: dose 300 mg/kg, route intraperitoneal; conditions: in vivo; summary of the method: as §2
Rattus norvegicus [23] = experiment: Neurotoxicity in pilocarpine-induced status epilepticus Sprague-Dawley albino rat model assessed as minimal motor impairment at 100 mg/kg, ip after 1 hr by rotarod test; format: toxicity, organism-based; set-up: dose 100 mg/kg, route intraperitoneal; conditions: in vivo
Rattus norvegicus [24] = experiment: Neurotoxicity in pilocarpine-induced status epilepticus Sprague-Dawley albino rat model assessed as minimal motor impairment at 100 mg/kg, ip after 2 hrs by rotarod test; format: toxicity, organism-based; set-up: dose 100 mg/kg, route intraperitoneal; conditions: in vivo
Rattus norvegicus [25] = experiment: Neurotoxicity in pilocarpine-induced status epilepticus Sprague-Dawley albino rat model assessed as minimal motor impairment at 300 mg/kg, ip after 2 hrs by rotarod test; format: toxicity, organism-based; set-up: dose 300 mg/kg, route intraperitoneal; conditions: in vivo; summary of the method: as §2
Rattus norvegicus [26] = experiment: Neurotoxicity in pilocarpine-induced status epilepticus Sprague-Dawley albino rat model assessed as minimal motor impairment at 100 mg/kg, ip after 4 hrs by rotarod test; format: toxicity, organism-based; set-up: dose 100 mg/kg, route intraperitoneal; conditions: in vivo
Rattus norvegicus [27] = experiment: Neurotoxicity in pilocarpine-induced status epilepticus Sprague-Dawley albino rat model assessed as minimal motor impairment at 300 mg/kg, ip after 4 hrs by rotarod test; format: toxicity, organism-based; set-up: dose 300 mg/kg, route intraperitoneal; conditions: in vivo; summary of the method: as §2

## CC(C)C(C)COC(N)=O (racemic)
Mus musculus [1]
  Activity: inactive
Mus musculus [2]
  Activity: inactive
Mus musculus [3]
  Activity: Active
Mus musculus [4]
  Activity: inactive
Mus musculus [5]
  Activity: inactive
Mus musculus [6]
  Activity: inactive
Mus musculus [7]
  Activity: inactive
Mus musculus [8]
  Activity: Active
Mus musculus [9]
  Activity: inactive
Mus musculus [10]
  Activity: inactive
Mus musculus [11]
  Activity: inactive
Mus musculus [12]
  Activity: Non-toxic
Mus musculus [13]
  Activity: Non-toxic
Mus musculus [14]
  Activity: Toxic
Mus musculus [15]
  Activity: Non-toxic
Mus musculus [16]
  Activity: Non-toxic
Mus musculus [17]
  Activity: Non-toxic
Rattus norvegicus [18]
  Activity: Active
Rattus norvegicus [19]
  Activity: Non-toxic
Rattus norvegicus [20]
  Activity: Toxic
Rattus norvegicus [21]
  Activity: Non-toxic
Rattus norvegicus [22]
  Activity: Toxic
Rattus norvegicus [23]
  Activity: Non-toxic
Rattus norvegicus [24]
  Activity: Non-toxic
Rattus norvegicus [25]
  Activity: Non-toxic
Rattus norvegicus [26]
  Activity: Non-toxic
Rattus norvegicus [27]
  Activity: Non-toxic
